According to ChEMBL document CHEMBL4350961, “Discovery of Pyrrolo[3,2- d]pyrimidin-4-one Derivatives as a New Class of Potent and Cell-Active Inhibitors of P300/CBP-Associated Factor Bromodomain” (J Med Chem, 2019):
Values after ≈ are worked out from the molar mass of the structure shown. Active and inactive are the calls of the source. The calls are words filed in the database; no cut-off is given here.

Key:
[1] = target: [Pyruvate dehydrogenase (acetyl-transferring)] kinase isozyme 4, mitochondrial (Homo sapiens) (UniProt Q16654); assay: Inhibition of recombinant full-length human PDHK4 at 10 uM using KKKYHGHSMSDPGVSYRT as substrate measured after 40 mins in presence of [gamma33P]ATP by scintillation counting method
Homo sapiens [2] = species on record: Homo sapiens; assay: Inhibition of recombinant human Mer H628Q/R794A mutant (557 to 882 residues) at 10 uM using GGMEDIYFEFMGGKKK as substrate measured after 40 mins in presence of [gamma33P]ATP by scintillation counting method
[3] = target: Histone acetyltransferase KAT2A (Homo sapiens, UniProt Q92830); assay: Binding affinity to human N-terminal His-tagged GCN5 by isothermal titration calorimetry
[4] = test system: Angiopoietin-1 receptor (Homo sapiens), Q02763 [Q939H,Q940H]; assay: Inhibition of human Tie2 Q939H/Q940H mutant (771 to end residues) using poly(Glu, Tyr) 4:1 as substrate measured after 40 mins in presence of [gamma33P]ATP by scintillation counting method
[5] = Aqueous solubility of the compound by HPLC analysis; type: physicochemical; conditions: buffer
How it was run: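 Measured by HPLC on a C18 reversed-phase column.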

Homo sapiens [6] = species on record: Homo sapiens; assay: Inhibition of recombinant human Flt4 V1128L/H1146R mutant (800 to end residues) at 10 uM using GGEEEEYFELVKKKK as substrate measured after 40 mins in presence of [gamma33P]ATP by scintillation counting method
[7] = target: Aurora kinase B (Homo sapiens) (UniProt Q96GD4); assay: Inhibition of recombinant full-length human AURKB at 10 uM using AKRRRLSSLRA as substrate measured after 40 mins in presence of [gamma33P]ATP by scintillation counting method
[8] = target: Serine/threonine-protein kinase MARK2 (Homo sapiens) (UniProt Q7KZI7); assay: Inhibition of recombinant full-length human PAR1Balpha at 10 uM using KKKVSRSGLYRSPSMPENLNRPR as substrate measured after 40 mins in presence of [gamma33P]ATP by scintillation counting method
[9] = target: Bromodomain and PHD finger-containing protein 3 (Homo sapiens) (UniProt Q9ULD4); assay: Binding affinity to human partial length BRPF3 (E588 to G701 residues) expressed in bacterial expression system at 1 uM by BROMOscan assay
How it was run: (§1)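 BROMOscan bromodomain cross-screen run by an outside service, compound at 1 µM against 32 recombinant bromodomains. Binding given as percent of control.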

[10] = target: Serine/threonine-protein kinase PAK 5 (Homo sapiens) (UniProt Q9P286); assay: Inhibition of recombinant human PAK5 (425 to end residues) at 10 uM using RRRLSFAEPG as substrate measured after 40 mins in presence of [gamma33P]ATP by scintillation counting method
[11] = test system: Tyrosine-protein kinase ABL1 (Homo sapiens), P00519 [H396P]; assay: Inhibition of recombinant human ABL H396P mutant (27 to end residues) at 10 uM using EAIYAAPFAKKK as substrate measured after 40 mins in presence of [gamma33P]ATP by scintillation counting method
[12] = target: Testis-specific serine/threonine-protein kinase 2 (Homo sapiens) (UniProt Q96PF2); assay: Inhibition of recombinant full-length human TSSK2 at 10 uM using KKKVSRSGLYRSPSMPENLNRPR as substrate measured after 40 mins in presence of [gamma33P]ATP by scintillation counting method
[13] = target: SWI/SNF-related matrix-associated actin-dependent regulator of chromatin subfamily A member 2 (Homo sapiens) (UniProt P51531); assay: Binding affinity to human partial length SMARCA2 (S1377 to Q1486 residues) expressed in bacterial expression system at 1 uM by BROMOscan assay; how it was run: as §1
[14] = test system: Homeodomain-interacting protein kinase 2 (Homo sapiens), Q9H2X6 [UNDEFINED MUTATION]; assay: Inhibition of recombinant human HIPK2 I471N mutant (165 to 564 residues) at 10 uM using myelin basic protein as substrate measured after 40 mins in presence of [gamma33P]ATP by scintillation counting method
[15] = target: ATPase family AAA domain-containing protein 2B (Homo sapiens) (UniProt Q9ULI0); assay: Binding affinity to human partial length ATAD2B (Q955 to R1082 residues) expressed in bacterial expression system at 1 uM by BROMOscan assay; how it was run: as §1
[16] = test system: Phosphorylase b kinase gamma catalytic chain, liver/testis isoform (Homo sapiens), P15735 [F290L]; assay: Inhibition of recombinant human PhKgamma2 F290L mutant (1 to 301 residues) at 10 uM using KKLNRTLSFAEPG as substrate measured after 40 mins in presence of [gamma33P]ATP by scintillation counting method
[17] = target: Serine/threonine-protein kinase D2 (Homo sapiens) (UniProt Q9BZL6); assay: Inhibition of recombinant full-length human PKD2 at 10 uM using KKLNRTLSVA as substrate measured after 40 mins in presence of [gamma33P]ATP by scintillation counting method
[18] = target: NUAK family SNF1-like kinase 2 (Homo sapiens) (UniProt Q9H093); assay: Inhibition of recombinant full-length human NUAK2 at 10 uM using KKKVSRSGLYRSPSMPENLNRPR as substrate measured after 40 mins in presence of [gamma33P]ATP by scintillation counting method
[19] = target: Mitogen-activated protein kinase 10 (Homo sapiens) (UniProt P53779); assay: Inhibition of recombinant full-length human JNK3 at 10 uM using peptide substrate measured after 40 mins in presence of [gamma33P]ATP by scintillation counting method
[20] = target: Bromodomain adjacent to zinc finger domain protein 2B (Homo sapiens) (UniProt Q9UIF8); assay: Binding affinity to human N-terminal His-tagged BAZ2B assessed as change in melting temperature at 10 uM by SYPRO orange dye-based fluorescence assay
How it was run: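 Thermal shift with His-tagged human bromodomain at 2 μM final in 10 mM HEPES pH 7.5, 500 mM NaCl. Compound at 10 μM final with 0.1% DMSO; SYPRO Orange at 1:1000. Equilibrated 3 min at 25 °C, then heated from 25 to 95 °C at 1 °C/min. Melting temperature shift taken from fluorescence; at least duplicate.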

[21] = target: Receptor-type tyrosine-protein kinase FLT3 (Homo sapiens) (UniProt P36888); assay: Inhibition of recombinant human Flt3 (564 to end residues) at 10 uM using EAIYAAPFAKKK as substrate measured after 40 mins in presence of [gamma33P]ATP by scintillation counting method
[22] = target: Ribosomal protein S6 kinase alpha-3 (Homo sapiens) (UniProt P51812); assay: Inhibition of human Rsk2 (2 to end residues) using KKKNRTLSVA as substrate measured after 40 mins in presence of [gamma33P]ATP by scintillation counting method
How it was run: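 Kinase panel of 422 kinases screened by Eurofins KinaseProfiler at a single test-compound concentration of 10 µM.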

[23] = target: Mitogen-activated protein kinase kinase kinase 3 (Homo sapiens) (UniProt Q99759); assay: Inhibition of recombinant full-length human MEKK3 at 10 uM using myelin basic protein as substrate measured after 40 mins in presence of [gamma33P]ATP by scintillation counting method
Chain of Mitogen-activated protein kinase kinase kinase 3 (Homo sapiens) (Q99759 whole entry): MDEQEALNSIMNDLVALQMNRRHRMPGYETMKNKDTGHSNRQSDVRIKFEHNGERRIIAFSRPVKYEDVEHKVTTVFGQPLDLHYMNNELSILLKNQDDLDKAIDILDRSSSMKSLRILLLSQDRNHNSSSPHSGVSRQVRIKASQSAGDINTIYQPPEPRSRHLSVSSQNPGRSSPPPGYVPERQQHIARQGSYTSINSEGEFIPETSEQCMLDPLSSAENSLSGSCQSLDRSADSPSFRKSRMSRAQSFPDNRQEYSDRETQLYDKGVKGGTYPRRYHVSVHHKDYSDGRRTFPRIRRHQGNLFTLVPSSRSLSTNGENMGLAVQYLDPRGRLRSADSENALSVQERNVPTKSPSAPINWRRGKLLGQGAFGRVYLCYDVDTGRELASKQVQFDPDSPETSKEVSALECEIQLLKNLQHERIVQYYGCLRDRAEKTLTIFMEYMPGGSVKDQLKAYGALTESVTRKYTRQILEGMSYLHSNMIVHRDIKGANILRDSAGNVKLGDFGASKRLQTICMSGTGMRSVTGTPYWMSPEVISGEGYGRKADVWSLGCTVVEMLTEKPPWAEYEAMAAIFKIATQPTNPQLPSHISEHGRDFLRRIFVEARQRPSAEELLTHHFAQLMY

Chain of Bromodomain and PHD finger-containing protein 3 (Homo sapiens) (Q9ULD4 whole entry, the tested form may be a part): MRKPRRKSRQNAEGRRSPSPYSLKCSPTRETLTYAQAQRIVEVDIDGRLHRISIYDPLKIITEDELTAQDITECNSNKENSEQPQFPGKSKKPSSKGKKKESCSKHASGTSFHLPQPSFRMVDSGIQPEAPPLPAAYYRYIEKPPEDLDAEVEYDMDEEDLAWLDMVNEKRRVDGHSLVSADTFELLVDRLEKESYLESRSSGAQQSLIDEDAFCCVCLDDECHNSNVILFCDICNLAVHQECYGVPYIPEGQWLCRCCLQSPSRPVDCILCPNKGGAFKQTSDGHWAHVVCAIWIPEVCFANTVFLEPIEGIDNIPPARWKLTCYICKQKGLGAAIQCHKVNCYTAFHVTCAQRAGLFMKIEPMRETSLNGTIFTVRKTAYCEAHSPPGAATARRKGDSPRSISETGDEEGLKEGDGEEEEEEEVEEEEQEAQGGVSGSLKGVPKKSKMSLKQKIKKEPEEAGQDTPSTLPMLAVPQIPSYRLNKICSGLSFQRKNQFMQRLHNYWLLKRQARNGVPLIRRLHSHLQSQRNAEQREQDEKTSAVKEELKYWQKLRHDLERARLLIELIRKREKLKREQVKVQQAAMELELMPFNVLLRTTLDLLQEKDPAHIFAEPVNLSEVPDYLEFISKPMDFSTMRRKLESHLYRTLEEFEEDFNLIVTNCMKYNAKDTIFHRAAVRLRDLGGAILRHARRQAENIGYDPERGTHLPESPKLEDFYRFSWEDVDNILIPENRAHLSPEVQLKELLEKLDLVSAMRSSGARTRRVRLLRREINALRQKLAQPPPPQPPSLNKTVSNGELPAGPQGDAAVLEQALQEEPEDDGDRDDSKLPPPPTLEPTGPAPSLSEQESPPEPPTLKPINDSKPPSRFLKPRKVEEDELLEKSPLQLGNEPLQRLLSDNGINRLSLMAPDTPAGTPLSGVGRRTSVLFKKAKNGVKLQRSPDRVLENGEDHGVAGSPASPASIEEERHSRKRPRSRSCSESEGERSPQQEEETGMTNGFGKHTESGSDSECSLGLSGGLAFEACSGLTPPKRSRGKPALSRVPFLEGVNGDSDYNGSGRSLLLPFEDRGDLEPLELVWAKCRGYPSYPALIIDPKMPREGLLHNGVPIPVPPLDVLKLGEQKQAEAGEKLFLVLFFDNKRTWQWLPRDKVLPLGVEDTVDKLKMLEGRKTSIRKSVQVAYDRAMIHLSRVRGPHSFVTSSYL
Chain of Phosphorylase b kinase gamma catalytic chain, liver/testis isoform (Homo sapiens), P15735 [F290L] (P15735 whole entry F290L, the tested form may be a part, canonical isoform): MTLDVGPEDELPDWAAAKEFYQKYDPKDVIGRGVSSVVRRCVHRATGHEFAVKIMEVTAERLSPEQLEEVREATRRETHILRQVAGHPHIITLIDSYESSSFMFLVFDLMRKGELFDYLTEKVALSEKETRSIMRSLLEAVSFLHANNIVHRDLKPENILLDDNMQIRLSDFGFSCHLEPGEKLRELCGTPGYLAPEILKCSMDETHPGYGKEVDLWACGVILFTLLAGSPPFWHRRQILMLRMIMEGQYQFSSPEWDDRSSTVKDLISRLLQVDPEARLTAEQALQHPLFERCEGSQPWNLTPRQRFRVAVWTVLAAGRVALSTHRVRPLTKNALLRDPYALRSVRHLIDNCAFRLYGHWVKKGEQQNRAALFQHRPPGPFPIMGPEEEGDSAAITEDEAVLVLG
Chain of Receptor-type tyrosine-protein kinase FLT3 (Homo sapiens) (P36888 whole entry): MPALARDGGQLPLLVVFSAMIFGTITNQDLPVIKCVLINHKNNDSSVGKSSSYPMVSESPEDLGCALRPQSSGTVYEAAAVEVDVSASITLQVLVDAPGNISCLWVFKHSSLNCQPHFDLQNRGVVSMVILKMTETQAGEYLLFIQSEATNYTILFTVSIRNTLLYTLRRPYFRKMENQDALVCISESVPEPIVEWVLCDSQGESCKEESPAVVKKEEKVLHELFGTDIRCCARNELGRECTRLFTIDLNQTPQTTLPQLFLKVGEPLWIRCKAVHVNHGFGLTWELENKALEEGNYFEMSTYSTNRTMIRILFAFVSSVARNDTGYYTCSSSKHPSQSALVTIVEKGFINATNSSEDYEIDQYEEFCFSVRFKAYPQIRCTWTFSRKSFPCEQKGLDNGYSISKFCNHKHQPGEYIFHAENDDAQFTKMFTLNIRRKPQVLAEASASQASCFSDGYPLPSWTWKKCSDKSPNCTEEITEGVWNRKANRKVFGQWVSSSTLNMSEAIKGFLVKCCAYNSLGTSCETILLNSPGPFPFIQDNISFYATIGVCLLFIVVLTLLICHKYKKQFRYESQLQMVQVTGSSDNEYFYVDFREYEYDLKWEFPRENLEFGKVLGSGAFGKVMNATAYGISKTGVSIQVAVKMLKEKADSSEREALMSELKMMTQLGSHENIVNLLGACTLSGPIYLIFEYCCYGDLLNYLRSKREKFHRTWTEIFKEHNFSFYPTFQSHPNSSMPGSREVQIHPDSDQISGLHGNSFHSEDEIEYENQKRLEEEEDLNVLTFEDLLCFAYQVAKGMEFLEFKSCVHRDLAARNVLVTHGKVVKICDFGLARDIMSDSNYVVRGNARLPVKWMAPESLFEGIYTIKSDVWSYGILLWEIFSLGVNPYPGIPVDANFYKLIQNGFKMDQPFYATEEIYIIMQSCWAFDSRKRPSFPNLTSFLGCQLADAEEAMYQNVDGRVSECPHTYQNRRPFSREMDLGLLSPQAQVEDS
Chain of Aurora kinase B (Homo sapiens) (Q96GD4 whole entry): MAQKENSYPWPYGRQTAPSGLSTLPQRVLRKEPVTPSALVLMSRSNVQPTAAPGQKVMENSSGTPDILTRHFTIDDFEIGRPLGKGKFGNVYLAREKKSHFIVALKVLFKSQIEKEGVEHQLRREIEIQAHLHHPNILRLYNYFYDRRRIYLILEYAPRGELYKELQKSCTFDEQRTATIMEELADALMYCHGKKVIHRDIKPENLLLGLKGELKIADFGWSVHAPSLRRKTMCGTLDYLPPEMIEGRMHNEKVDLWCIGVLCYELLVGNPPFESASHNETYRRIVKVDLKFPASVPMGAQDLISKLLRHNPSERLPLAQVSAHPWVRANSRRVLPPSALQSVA
Chain of Histone acetyltransferase KAT2A (Q92830 whole entry): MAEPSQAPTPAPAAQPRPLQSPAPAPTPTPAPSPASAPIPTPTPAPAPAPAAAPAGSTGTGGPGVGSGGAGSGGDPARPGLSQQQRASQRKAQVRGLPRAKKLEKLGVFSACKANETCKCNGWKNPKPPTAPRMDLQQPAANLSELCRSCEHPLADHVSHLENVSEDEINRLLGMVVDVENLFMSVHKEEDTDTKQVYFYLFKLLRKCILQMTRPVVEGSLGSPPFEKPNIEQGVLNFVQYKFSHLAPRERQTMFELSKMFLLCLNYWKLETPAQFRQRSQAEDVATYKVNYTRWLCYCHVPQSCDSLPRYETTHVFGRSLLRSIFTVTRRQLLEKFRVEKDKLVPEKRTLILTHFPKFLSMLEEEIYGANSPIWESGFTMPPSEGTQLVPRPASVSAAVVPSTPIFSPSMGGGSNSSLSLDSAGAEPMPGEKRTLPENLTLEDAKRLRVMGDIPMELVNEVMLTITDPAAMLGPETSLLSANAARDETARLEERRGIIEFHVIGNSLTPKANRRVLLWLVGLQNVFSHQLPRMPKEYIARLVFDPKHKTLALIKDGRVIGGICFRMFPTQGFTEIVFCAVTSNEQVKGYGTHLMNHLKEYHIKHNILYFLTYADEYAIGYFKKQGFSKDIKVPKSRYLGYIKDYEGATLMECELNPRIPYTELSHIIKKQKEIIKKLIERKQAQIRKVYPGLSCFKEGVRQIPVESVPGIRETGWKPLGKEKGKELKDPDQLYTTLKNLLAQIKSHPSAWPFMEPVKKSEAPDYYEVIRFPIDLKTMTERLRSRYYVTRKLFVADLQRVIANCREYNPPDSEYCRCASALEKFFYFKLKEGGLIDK
Chain of NUAK family SNF1-like kinase 2 (Homo sapiens) (Q9H093 whole entry): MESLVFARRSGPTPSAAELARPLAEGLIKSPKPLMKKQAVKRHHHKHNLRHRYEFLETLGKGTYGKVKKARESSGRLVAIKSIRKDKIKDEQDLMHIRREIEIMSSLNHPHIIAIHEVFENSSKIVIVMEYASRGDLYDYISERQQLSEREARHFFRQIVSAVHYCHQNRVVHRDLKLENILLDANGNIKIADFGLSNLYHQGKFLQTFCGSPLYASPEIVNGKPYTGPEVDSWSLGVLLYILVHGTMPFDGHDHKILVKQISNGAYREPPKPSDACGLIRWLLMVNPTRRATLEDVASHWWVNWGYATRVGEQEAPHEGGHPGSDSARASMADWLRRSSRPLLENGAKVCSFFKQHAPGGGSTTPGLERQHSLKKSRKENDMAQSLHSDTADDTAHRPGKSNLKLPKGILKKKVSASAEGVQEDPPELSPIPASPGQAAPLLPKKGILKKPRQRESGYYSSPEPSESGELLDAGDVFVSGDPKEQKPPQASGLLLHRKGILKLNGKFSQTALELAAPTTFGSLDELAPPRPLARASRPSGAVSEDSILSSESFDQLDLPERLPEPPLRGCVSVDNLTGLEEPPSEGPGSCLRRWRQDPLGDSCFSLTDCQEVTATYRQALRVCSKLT

Q: Which inhibition [1] does the source give for `CN1C[C@H](Nc2nc3cc[nH]c3c(=O)n2C)C[C@H](c2ccc3c(c2)OCCO3)C1` here?
A: Its inhibition is “inactive”.

Q: What about the inhibition (Homo sapiens [2]) of the same compound?
A: Its inhibition is “inactive”.

Q: What about the Kd [3] of the same compound?
A: The Kd was 105 nM.

Q: What about the inhibition [4] of the same compound?
A: Its inhibition is “inactive”.

Q: What about the solubility [5] of the same compound?
A: Its solubility is 480 µM (≈ 190 µg/mL).

Q: And the inhibition (Homo sapiens [6])?
A: Its inhibition is “inactive”.

Q: What about the inhibition [7] of the same compound?
A: Its inhibition is “inactive”.

Q: What about the inhibition [8] of the same compound?
A: Its inhibition is “inactive”.

Q: And the Activity [9]?
A: Its Activity is “Active”.

Q: And the inhibition [10]?
A: The inhibition was “inactive”.

Q: What about the inhibition [11] of the same compound?
A: The inhibition was “inactive”.

Q: What about the inhibition [12] of the same compound?
A: The inhibition was “inactive”.

Q: And the Activity [13]?
A: Its Activity is “inactive”.

Q: What about the inhibition [14] of the same compound?
A: Its inhibition is “inactive”.

Q: And the Activity [15]?
A: Its Activity is “inactive”.

Q: What about the inhibition [16] of the same compound?
A: The inhibition was “inactive”.

Q: What about the inhibition [17] of the same compound?
A: The inhibition was “inactive”.

Q: What about the inhibition [18] of the same compound?
A: Its inhibition is “inactive”.

Q: What about the inhibition [19] of the same compound?
A: Its inhibition is “inactive”.

Q: What about the ΔTm [20] of the same compound?
A: Its ΔTm is 1.9 °C.

Q: What about the inhibition [21] of the same compound?
A: The inhibition was “inactive”.

Q: What about the inhibition [22] of the same compound?
A: Its inhibition is “inactive”.

Q: What about the inhibition [23] of the same compound?
A: The inhibition was “inactive”.
